Test results as given in ChEMBL document CHEMBL3232996, “Synthesis and biological evaluation of novel (123)I-labeled 4-(4-iodophenyl)butanoyl-L-prolyl-(2S)-pyrrolidines for imaging prolyl oligopeptidase in vivo” (Eur J Med Chem, 2014).

Key:
Type in all cases: ADME, organism-based
Mus musculus [1] = test: Biodistribution in C57Bl/6JRccHsd mouse testis at 2.86 +/- 1.26 MBq, iv measured at 80 mins post dose pretreated with 50 umol/kg, ip prolyl oligopeptidase inhibitor KYP-2047 10 mins before compound dosing by SPECT analysis; details: in vivo
How it was run: (§1)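 Organs excised at 5, 20, 40, 80 or 160 min and radioactivity gamma-counted as %ID/g (brain also as %ID). Blocking groups received KYP-2047 (50 µmol/kg, 10 mL/kg, 1% DMSO in 0.9% NaCl) i.p. 10 min before tracer. Mean ± SD, n = 2–4 per time point. Blocking compared by two-tailed Student's t test.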

[2] = Biodistribution in brain of iv dosed C57BL/6JRccHsd mouse LPS-induced acute neuroinflammation model dosed 24 hrs after LPS challenge and measured at 80 mins post dose
How it was run: (§2)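 Male mice under isoflurane got a stereotaxic LPS injection (E. coli 055:B5) into the left striatum, with buprenorphine 0.1 mg/kg s.c. for post-operative pain. The right hemisphere served as intact control. Tracer was given i.v. 24 h later. Left and right hemisphere and whole-brain radioactivity were measured 80 min post injection as %ID/g or %ID, n = 3.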

Heart = test: Biodistribution in C57Bl/6JRccHsd mouse heart at 2.86 +/- 1.26 MBq, iv measured at 80 mins post dose pretreated with 50 umol/kg, ip prolyl oligopeptidase inhibitor KYP-2047 10 mins before compound dosing by SPECT analysis; details: in vivo; how it was run: as §1
Mus musculus [3] = test: Biodistribution in C57Bl/6JRccHsd mouse salivary gland at 2.86 +/- 1.26 MBq, iv measured at 80 mins post dose pretreated with 50 umol/kg, ip prolyl oligopeptidase inhibitor KYP-2047 10 mins before compound dosing by SPECT analysis; details: in vivo; how it was run: as §1
Thyroid gland [4] = test: Biodistribution in C57Bl/6JRccHsd mouse thyroid at 2.86 +/- 1.26 MBq, iv measured at 5 mins by SPECT analysis; details: in vivo; how it was run: as §1
[5] = Drug uptake in iv dosed C57Bl/6JRccHsd mouse blood cells measured at 20 mins post dose pretreated with 50 umol/kg, ip prolyl oligopeptidase inhibitor KYP-2047 10 mins before compound dosing by SPECT analysis; details: in vivo
How it was run: (§3)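 Mice got tracer i.v., some after i.p. KYP-2047 (50 µmol/kg) 10 min before. Cardiac blood was collected at 20, 40, 80 or 160 min and spun 5 min at 2000 g into cells and plasma. Plasma was precipitated with acetonitrile and pellet and supernatant were gamma-counted. Activity in cells, protein-bound and free plasma is given as % of total blood activity, n = 3.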

[6] = Fraction unbound in iv dosed C57Bl/6JRccHsd mouse plasma measured at 40 mins
How it was run: (§4)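 Male mice given 3.6 MBq tracer i.v. via lateral tail vein; blocking groups got POP inhibitor i.p. (50 µmol/kg, 10 mL/kg, 1% DMSO in 0.9% NaCl) 10 min before. Heparinized cardiac blood on ice, gamma-counted, spun 5 min at 2000 g; plasma counted, precipitated with 1.5 volumes acetonitrile, respun; cell-bound, protein-bound and free fractions expressed as % of blood activity; n = 3.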

Kidney [7] = test: Biodistribution in C57Bl/6JRccHsd mouse kidney at 2.86 +/- 1.26 MBq, iv measured at 80 mins post dose pretreated with 50 umol/kg, ip prolyl oligopeptidase inhibitor KYP-2047 10 mins before compound dosing by SPECT analysis; details: in vivo; how it was run: as §1
Kidney [8] = test: Biodistribution in C57Bl/6JRccHsd mouse kidney at 2.86 +/- 1.26 MBq, iv measured at 80 mins by SPECT analysis; details: in vivo; how it was run: as §1
[9] = Fraction unbound in iv dosed C57Bl/6JRccHsd mouse plasma measured at 160 mins post dose pretreated with 50 umol/kg, ip prolyl oligopeptidase inhibitor KYP-2047 10 mins before compound dosing by SPECT analysis; how it was run: as §3
Spleen [10] = test: Biodistribution in C57Bl/6JRccHsd mouse spleen at 2.86 +/- 1.26 MBq, iv measured at 80 mins by SPECT analysis; details: in vivo; how it was run: as §1
Blood [11] = test: Biodistribution in C57Bl/6JRccHsd mouse blood at 2.86 +/- 1.26 MBq, iv measured at 80 mins by SPECT analysis; details: in vivo; how it was run: as §1
Thyroid gland [12] = test: Biodistribution in C57Bl/6JRccHsd mouse thyroid at 2.86 +/- 1.26 MBq, iv measured at 160 mins by SPECT analysis; details: in vivo; how it was run: as §1
[13] = Plasma protein binding in iv dosed C57Bl/6JRccHsd mouse measured at 40 mins; details: read-out: PPB (converted); how it was run: as §4
Liver = test: Biodistribution in C57Bl/6JRccHsd mouse liver at 2.86 +/- 1.26 MBq, iv measured at 80 mins post dose pretreated with 50 umol/kg, ip prolyl oligopeptidase inhibitor KYP-2047 10 mins before compound dosing by SPECT analysis; details: in vivo; how it was run: as §1
[14] = Drug uptake in iv dosed C57Bl/6JRccHsd mouse blood cells measured at 160 mins post dose pretreated with 50 umol/kg, ip prolyl oligopeptidase inhibitor KYP-2047 10 mins before compound dosing by SPECT analysis; details: in vivo; how it was run: as §3
Spleen [15] = test: Biodistribution in C57Bl/6JRccHsd mouse spleen at 2.86 +/- 1.26 MBq, iv measured at 80 mins post dose pretreated with 50 umol/kg, ip prolyl oligopeptidase inhibitor KYP-2047 10 mins before compound dosing by SPECT analysis; details: in vivo; how it was run: as §1
[16] = Plasma protein binding in iv dosed C57Bl/6JRccHsd mouse measured at 160 mins; details: in vivo; how it was run: as §4
Mus musculus [17] = test: Biodistribution in C57Bl/6JRccHsd mouse tongue at 2.86 +/- 1.26 MBq, iv measured at 80 mins post dose pretreated with 50 umol/kg, ip prolyl oligopeptidase inhibitor KYP-2047 10 mins before compound dosing by SPECT analysis; details: in vivo; how it was run: as §1
Blood [18] = test: Biodistribution in C57Bl/6JRccHsd mouse blood at 2.86 +/- 1.26 MBq, iv measured at 80 mins post dose pretreated with 50 umol/kg, ip prolyl oligopeptidase inhibitor KYP-2047 10 mins before compound dosing by SPECT analysis; details: in vivo; how it was run: as §1
[19] = Plasma protein binding in iv dosed C57Bl/6JRccHsd mouse measured at 20 mins; details: read-out: PPB (converted); how it was run: as §4
Brain = test: Biodistribution in C57Bl/6JRccHsd mouse brain at 2.86 +/- 1.26 MBq, iv measured at 80 mins post dose pretreated with 50 umol/kg, ip prolyl oligopeptidase inhibitor KYP-2047 10 mins before compound dosing by SPECT analysis; details: in vivo; how it was run: as §1
[20] = Fraction unbound in iv dosed C57Bl/6JRccHsd mouse plasma measured at 160 mins; how it was run: as §3
[21] = Plasma protein binding in iv dosed C57Bl/6JRccHsd mouse measured at 20 mins post dose pretreated with 50 umol/kg, ip prolyl oligopeptidase inhibitor KYP-2047 10 mins before compound dosing by SPECT analysis; details: in vivo; how it was run: as §4
[22] = Biodistribution in right brain hemisphere of iv dosed C57BL/6JRccHsd mouse dosed 24 hrs after LPS challenge and measured at 80 mins post dose; details: read-out: Drug uptake; how it was run: as §2

SMILES: N#C[C@@H]1CCCN1C(=O)[C@@H]1CCCN1C(=O)CCCc1ccc([123I])cc1
- Drug uptake (Mus musculus [1]): 0.57 % ID/g
- tissue uptake at 80 min [2]: 0.6 %ID
- Drug uptake (Heart): 1.34 % ID/g
- Drug uptake (Mus musculus [3]): 1.52 % ID/g
- Drug uptake (Thyroid gland [4]): 52 % ID/g
- Drug uptake [5]: 53%
- fraction unbound at 40 min [6]: 0.08
- Drug uptake (Kidney [7]): 4.73 % ID/g
- Drug uptake (Kidney [8]): 10.02 % ID/g
- fraction unbound at 160 min [9]: 0.58
- Drug uptake (Spleen [10]): 10.56 % ID/g
- Drug uptake (Blood [11]): 2.1 % ID/g
- Drug uptake (Thyroid gland [12]): 9.4 % ID/g
- fraction unbound at 40 min [13]: 0.98
- Drug uptake (Liver): 5.05 % ID/g
- Drug uptake [14]: 42%
- Drug uptake (Spleen [15]): 0.92 % ID/g
- PPB [16]: 1%
- Drug uptake (Mus musculus [17]): 1.44 % ID/g
- Drug uptake (Blood [18]): 2.69 % ID/g
- fraction unbound at 20 min [19]: 0.98
- Drug uptake (Brain): 0.08 % ID/g
- fraction unbound at 160 min [20]: 0.26
- PPB [21]: 0%
- tissue uptake at 80 min [22]: 1.09 %ID/g
